# PAD4 FP inh: inhibitors of human PAD4; AID 485272; recombinant PAD4, RCA probe fluorescence polarization; inhibition, % at 6.36 µM; actives 0.41% (n = 330,000); Q9UM07;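 active = percent inhibition above a cutoff equal to the mean of all tested compounds plus 3 SD, cut at about 15% in these data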;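 note: 0% = PAD4 with RCA probe and DMSO and 100% = probe without PAD4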
# SIAE inh: inhibitors of human sialic acid acetylesterase SIAE; actives 0.69% (n = 370,000); SIAE FP-Rh probe binding, fluorescence polarization; Q9HAT2; inhibition, % at 9.66 µM;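 active = inhibition above a cutoff: mean of compounds within the control limits plus 3 SD of those, cut at about 17% in these data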;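 note: 0% = plate median of compound wells and 100% = probe without SIAE protein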
# RBBP9 inhibitor: blocks human serine hydrolase RBBP9. AID 1515. actives 0.2% (n = 220,000). recombinant RBBP9, FP-Rh probe fluorescence polarization. O75884. inhibition, % at 7.94 µM;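 active = inhibition above the campaign mean of all tested compounds plus 3 SD, cut at about 14% in these data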;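 note: plate controls were DMSO wells with RBBP9 for no effect and wells lacking RBBP9 protein for full effect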
# Target sequence (O75884 whole entry, looked up): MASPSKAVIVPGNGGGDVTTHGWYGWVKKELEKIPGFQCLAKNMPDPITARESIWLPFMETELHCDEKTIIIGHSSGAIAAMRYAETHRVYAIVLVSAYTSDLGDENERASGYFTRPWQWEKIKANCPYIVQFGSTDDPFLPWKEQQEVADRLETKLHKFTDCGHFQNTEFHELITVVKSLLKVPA
#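 Measured by – fluorescence polarization · Test system – RBBP9 protein · Input – 2.5 µM RBBP9 dispensing solution, before mixing · Measure – percent inhibition from mP, scaled between DMSO and no-protein wells · Benchmarks – DMSO-treated enzyme wells and wells lacking RBBP9 · Times – preincubation 30 min plus labeling 45 min at 25 °C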
# GSTO1 counter: blocks human GSTO1 in RBBP9 counter-screen; actives 1.1% (n = 300,000); P78417; inhibition, % at 5.96 µM; AID 1974; recombinant GSTO1, activity-based probe fluorescence polarization;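 active = inhibition above the campaign mean inhibition plus 3 SD, cut at about 35% in these data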;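 note: 0% = GSTO1-1 with DMSO and 100% = wells lacking GSTO1-1 enzyme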
# Target sequence (P78417 whole entry, looked up): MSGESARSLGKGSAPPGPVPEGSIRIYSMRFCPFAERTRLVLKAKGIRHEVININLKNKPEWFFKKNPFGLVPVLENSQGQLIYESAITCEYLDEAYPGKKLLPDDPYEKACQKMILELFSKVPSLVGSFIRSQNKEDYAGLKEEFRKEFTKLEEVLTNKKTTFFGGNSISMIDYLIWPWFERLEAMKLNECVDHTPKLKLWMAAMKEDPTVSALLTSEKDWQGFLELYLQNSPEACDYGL
# PRMT1 FP inh: PRMT1 (human) inhibition, primary screen; Q99873; recombinant PRMT1, activity-based probe fluorescence polarization; inhibition, % at 2.79 µM; actives 1.3% (n = 370,000); AID 652257;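 active = inhibition above about 21% made by adding two undisclosed values, limit read from the data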
# GSTO1 confirm: GSTO1 (human) inhibition, confirmation; AID 2176; recombinant GSTO1, probe fluorescence polarization; shares compounds with GSTO1 counter; actives 54% (n = 2,400); inhibition, % at 5.96 µM;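 active = inhibition above the primary screen's cutoff, its mean inhibition plus 3 SD, cut at about 35% in these data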;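 note: loss of polarization as inhibitors block binding of rhodamine sulfonate ester activity probe; 0% = GSTO1 with DMSO and 100% = wells lacking GSTO1 enzyme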
# PAD4 FP conf: PAD4 (human) inhibition, confirmed; shares compounds with PAD4 FP inh; recombinant PAD4, RCA probe fluorescence polarization; inhibition, % at 6.36 µM; actives 28% (n = 1,200); AID 488796;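 active = mean inhibition across replicates above the hit cutoff set by the earlier primary screen, cut at about 15% in these data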;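 note: inhibitors block active-site labeling by the probe so polarization falls; 0% = PAD4 with probe and DMSO and 100% = probe without PAD4 enzyme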
# PRMT1 inh conf: PRMT1 (human) inhibition, FP confirmation | recombinant His-PRMT1, activity-based probe fluorescence polarization | actives 42% (n = 3,300) | shares compounds with PRMT1 FP inh | inhibition, % at 2.79 µM;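 active = mean inhibition across replicates above the hit cutoff derived for the earlier primary screen, cut at about 22% in these data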
# SIAE inh conf: confirmation of human SIAE inhibitors | shares compounds with SIAE inh | SIAE FP-Rh activity-based probe, fluorescence polarization | inhibition, % at 9.66 µM | actives 13% (n = 2,300) | AID 1117263;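 active = mean inhibition of the replicates above the hit cutoff set in the primary screen, cut at about 17% in these data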;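 note: 0% = SIAE with DMSO and probe and 100% = probe without SIAE; inhibitors lower polarization as more probe stays unbound to SIAE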
# An asterisk follows results filed as active; . = no result given; ! = a repeat was not active. Only some compounds are listed: those with a hit (about 2.7% of all), similar ones and a draw of the others.
SMILES,PAD4 FP inh,SIAE inh,RBBP9 inhibitor,GSTO1 counter,PRMT1 FP inh,GSTO1 confirm,PAD4 FP conf,others
Nc1c(C(=O)NCC2CCCO2)c2nc3ccccc3nc2n1Cc1ccco1 (stereo not drawn),-9.9,-3.4,-3.9,16.4,13.5,.,.,
CC[C@@H](CO)NC(=O)[C@@H]1C=C2c3cccc4c3c(cn4C)C[C@H]2N(C)C1,22.3*!,14.8,0.2,47.8*!,46.6*!,11.8,1.4,PRMT1 inh conf=5.8
O=C1C(=O)c2ccccc2-c2ccccc21,81.8*,2.1,2.7,90.0*,-1.0,93.5*,75.7*,
CCC(CO)NC(=O)C1C=C2c3cccc4[nH]cc(c34)CC2N(C)C1 (stereo not drawn),-2.8,6.6,-3.4,10.8,15.0,.,.,
CS(=O)(=O)c1ccc(C2=C(CNC(=O)c3ccncc3)[C@H]3CC[C@@H](C2)N3CCOc2ccccc2)cc1,.,-1.4,.,.,-3.2,.,.,
COCCNC(=O)c1c(N)n(CCC(C)C)c2nc3ccccc3nc12,40.0*,-7.2,-5.3,75.0*,3.4,6.4,-1.9,
Cn1c(O)c(/C=C2/C=CC=N2)c(=O)[nH]c1=O,-6.3,-1.5,-7.6,7.2,-1.8,.,.,
COCCNC(=O)c1c(NC(=O)c2ccc(Br)o2)n(Cc2ccccc2)c2nc3ccccc3nc12,53.9*,-3.3,-5.0,77.4*,-1.0,.,-9.6,
Cc1cc(OC(=O)c2cccs2)c2c3c(c(=O)oc2c1)CCCC3,-4.8,1.3,-5.0,0.8,-4.3,.,.,
COCCCNC(=O)c1c(NC(=O)c2ccco2)n(Cc2ccccc2)c2nc3ccccc3nc12,-8.2,2.3,2.9,13.2,7.3,.,.,
CC1CCN(S(=O)(=O)c2ccc(NN=C(C#N)C#N)cc2)CC1,-2.8,.,-3.4,-2.7,.,.,.,
CC(C)OCCCNC(=O)c1c(N)n(Cc2cccs2)c2nc3ccccc3nc12,52.2*,-3.1,-2.9,60.1*,0.1,-7.7,1.8,
CCn1nc(-c2ccccc2)nc2c(=O)n(C)c(=O)nc1-2,68.2*,.,-10.9,90.3*,.,92.3*,-3.5,
O=C(O)CC1OCC=C2CN3CCC45c6ccccc6NC4C1C2CC35 (stereo not drawn),0.1,9.7,7.4,7.2,-3.4,.,.,
CNc1ccc2oc(C[C@H]3O[C@@]4(CC[C@H]3C)O[C@H]([C@H](C)C(=O)c3ccc[nH]3)[C@H](C)C[C@H]4C)nc2c1C(=O)O,56.9*,10.9,.,42.3*,25.6*,7.8,7.7,
Cc1nc2c(=O)n(C)c(=O)nc-2n(C)n1,76.7*,-4.8,-7.4,97.7*,-1.5,96.2*,69.4*,
COC(=O)C1=C(c2ccc(-c3ccccc3)c(F)c2)C[C@@H]2CC[C@H]1N2C(=O)N1CCCCC1,0.8,-0.9,.,.,-0.3,.,.,
CNc1ccc2nc3ccccc3[n+](C)c2c1,108.4*,108.0*,.,101.5*,21.4*,62.1*,92.2*,SIAE inh conf=113.3*
COc1cc2c(cc1OC)-c1c(OC)c(OC)cc3c1[C@H](C2)N(C)CC3,23.0*,9.8,-10.2,47.3*,0.2,71.4*,8.8,
CN1CC[C@@]2(C)c3cc(O)ccc3N(C)C2O1 (stereo partly drawn),44.8*,.,.,85.0*,.,51.5*,8.8,
c1ccc2c(CCN3CCCCC3)c[nH]c2c1,.,4.6,.,.,4.7,.,.,
C[n+]1c2ccccc2nc2ccc(NCCO)cc21,84.4*,60.4*,.,68.8*,11.3,45.6*,.,SIAE inh conf=67.6*
O=C(OC1CC2CCC(N2)C1C(=O)O)c1ccccc1 (stereo not drawn),-0.4,-1.8,.,.,1.4,.,.,
Cn1c(O)c(C=NC2CC(C)(C)NC(C)(C)C2)c(=O)n(C)c1=O,1.3,-0.6,0.0,0.7,-1.2,.,.,
O=C(O)CC1OCC=C2CN3CCC45C6=CC(=O)C(=O)C([N+](=O)[O-])=C6NC4C1C2CC35 (stereo not drawn),66.1*,.,2.5,78.6*,.,81.9*,60.1*,
